Test results published in ChEMBL document CHEMBL4477213, “Discovery and Optimization of Quinazolinone-pyrrolopyrrolones as Potent and Orally Bioavailable Pan-Pim Kinase Inhibitors” (J Med Chem, 2016).
Converted amounts (≈) assume the structure as drawn.

Assays:
[1] = target: Serine/threonine-protein kinase pim-1 (Homo sapiens, UniProt P11309)
[2] = target: Serine/threonine-protein kinase pim-2 (Homo sapiens, UniProt Q9P1W9); test: Inhibition of full length recombinant Pim-2 (unknown origin) assessed as reduction in phosphorylation of biotinylated-BAD peptide at Serine 112 residue preincubated for 30 mins followed by substrate addition for 1 hr by HTRF assay
[3] = target: Serine/threonine-protein kinase PIM (Homo sapiens, UniProt P11309+Q9P1W9+Q86V86); details: kms-12-bm
[4] = Drug level in dog liver microsomes treated with 2-(3-(tert-butylamino)-6-fluoro-2-methylquinoxalin-5-yl)-6,7-dihydro-1H-pyrrolo[3,2-c]pyridin-4(5H)-one; assay type: ADME, Canis lupus familiaris, Microsome
Procedure, shortened: (§1)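 Parent compound at 1 µM was incubated with liver microsomes (rat or dog, 0.25 mg/mL) in 66.7 mM potassium phosphate, pH 7.4, with 1 mM NADPH at 37 °C for 30 min.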

[5] = Clearance in rat at 2 mg/kg, iv; assay type: ADME, organism-based; details: in vivo
[6] = Intrinsic clearance in rat liver microsomes at 1 uM after 30 mins in presence of NADPH; assay type: ADME, Microsome; details: read-out: CLH
[7] = Volume of distribution at steady state in rat at 2 mg/kg, iv or 5 mg/kg, po; assay type: ADME, organism-based; details: in vivo, read-out: Vdss
[8] = Intrinsic clearance in human liver microsomes at 1 uM after 30 mins in presence of NADPH; assay type: ADME, Microsome; details: read-out: CLH
[9] = Half life in rat at 2 mg/kg, iv or 5 mg/kg, po; assay type: ADME, organism-based; details: in vivo
[10] = Oral bioavailability in rat at 5 mg/kg; assay type: ADME, organism-based; details: in vivo
[11] = Aqueous solubility of the compound in PBS at pH 7.4 after 1 hr by LC/MS analysis; assay type: physicochemical
Procedure, shortened: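 The compound was dried down from DMSO and taken up in 1x PBS (pH 7.4) or FaSIF (pH 6.8). Samples were shaken 1 h, equilibrated at RT for 72 h, then centrifuged.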

[12] = Aqueous solubility of the compound in FaSIF at pH 6.8 after 1 hr by LC/MS analysis
[13] = Half life in dog at 0.3 mg/kg, iv; assay type: ADME, organism-based, Canis lupus familiaris; details: in vivo
[14] = Intrinsic clearance in dog liver microsomes at 1 uM after 30 mins in presence of NADPH; assay type: ADME, Canis lupus familiaris, Microsome; details: read-out: CLH
Procedure, shortened: as §1

[15] = Clearance in dog at 0.3 mg/kg, iv; assay type: ADME, organism-based, Canis lupus familiaris; details: in vivo
[16] = Volume of distribution at steady state in dog at 0.3 mg/kg, iv; assay type: ADME, organism-based, Canis lupus familiaris; details: in vivo; for Vd: read-out: Vdss
[17] = Drug metabolism in dog hepatocytes assessed as hydroxylation on the quinoxaline bicycle; assay type: ADME, cell-based, Canis lupus familiaris, Hepatocyte
[18] = Apparent permeability in pig LLC-PK1 cells; assay type: ADME, cell-based, Sus scrofa
[19] = Fraction unbound in rat plasma at 5 uM by rapid equilibrium dialysis; assay type: ADME, cell-free
[20] = system: KMS-12-BM; test: Antitumor activity against human KMS-12-BM cells xenografted in SCID-bg mouse assessed as tumor growth inhibition at 50 mg/kg, po qd measured twice per week; assay type: functional; details: read-out: TGI
[21] = Fraction unbound in dog plasma by rapid equilibrium dialysis; assay type: ADME, cell-free, Canis lupus familiaris
[22] = Intrinsic clearance in dog hepatocytes assessed per 10^6 cells; assay type: ADME, cell-based, Canis lupus familiaris, Hepatocyte; details: read-out: CLH
[23] = Unbound clearance in iv dosed dog; assay type: ADME, organism-based, Canis lupus familiaris; details: in vivo
Procedure, shortened: (§2)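 Unbound plasma fraction (fu) measured by rapid equilibrium dialysis in rat or dog plasma; unbound clearance CLu calculated from IV clearance and fu.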

[24] = Drug metabolism in rat liver microsomes assessed as hydroxylation of t-butyl group measured as 2-(6-fluoro-3-(1-hydroxy-2-methylpropan-2-ylamino)-2-methylquinoxalin-5-yl)-6,7-dihydro-1H-pyrrolo[3,2-c]pyridin-4(5H)-one formation; assay type: ADME, Microsome
[25] = Drug metabolism in dog liver microsomes assessed as dehydrogenation of 6,7-dihydro-1H-pyrrolo[3,2-c]pyridin-4(5H)-one measured as 2-(3-(tert-butylamino)-6-fluoro-2-methylquinoxalin-5-yl)-1H-pyrrolo[3,2-c]pyridin-4(5H)-one formation; assay type: ADME, Canis lupus familiaris, Microsome
[26] = Intrinsic clearance in rat hepatocytes assessed per 10^6 cells; assay type: ADME, cell-based, Hepatocyte; details: read-out: CLH
[27] = Unbound clearance in iv dosed rat; assay type: ADME, organism-based; details: in vivo
Procedure, shortened: as §2

[28] = Drug level in rat liver microsomes treated with 2-(3-(tert-butylamino)-6-fluoro-2-methylquinoxalin-5-yl)-6,7-dihydro-1H-pyrrolo[3,2-c]pyridin-4(5H)-one; assay type: ADME, Microsome
Procedure, shortened: as §1

[29] = species on record: Homo sapiens; test: Ratio of IC50 for pan Pim in human KMS-12-BM cells to IC50 for full length recombinant Pim-2 (unknown origin); assay type: cell-based
Procedure, shortened: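 Enzyme step: full-length recombinant human Pim-2 phosphorylating a BAD peptide at Ser112. The shift is the ratio of the cellular potency to the enzymatic potency.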

Sequence of Serine/threonine-protein kinase pim-2 (Q9P1W9 whole entry): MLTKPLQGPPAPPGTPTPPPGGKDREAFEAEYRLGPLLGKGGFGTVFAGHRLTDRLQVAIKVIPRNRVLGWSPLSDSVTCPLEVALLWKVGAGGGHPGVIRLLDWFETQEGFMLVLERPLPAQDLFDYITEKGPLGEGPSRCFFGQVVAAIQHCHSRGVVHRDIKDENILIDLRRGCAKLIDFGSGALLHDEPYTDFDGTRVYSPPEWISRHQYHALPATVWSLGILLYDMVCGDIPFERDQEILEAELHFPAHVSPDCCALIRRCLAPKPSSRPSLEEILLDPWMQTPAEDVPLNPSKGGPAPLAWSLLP
Sequence of Serine/threonine-protein kinase pim-1 (P11309 whole entry): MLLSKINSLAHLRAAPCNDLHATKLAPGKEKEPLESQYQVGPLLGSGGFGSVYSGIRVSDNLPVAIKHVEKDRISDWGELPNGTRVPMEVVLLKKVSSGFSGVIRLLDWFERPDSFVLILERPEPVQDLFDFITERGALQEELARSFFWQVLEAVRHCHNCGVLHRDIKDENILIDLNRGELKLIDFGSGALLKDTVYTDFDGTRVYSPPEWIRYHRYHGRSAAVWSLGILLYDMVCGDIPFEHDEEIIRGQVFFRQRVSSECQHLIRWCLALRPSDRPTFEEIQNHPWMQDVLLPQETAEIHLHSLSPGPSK

| IC50 [1] [nM] | IC50 [2] [nM] | IC50 [3] [nM] | clearance [5] [mL/min/kg] | microsomal CLint at 1 µM [6] [µL/min/mg] | Vd [7] [L/kg] | microsomal CLint at 1 µM [8] [µL/min/mg] | half-life [9] [h] | bioavailability [10] [%] | solubility at 1 h [12] [µM] | Compound | further results |
| --- | --- | --- | --- | --- | --- | --- | --- | --- | --- | --- | --- |
| 0.2 | 0.1 | 148 | – | – | – | – | – | – | – | Cc1nc2ccc(F)c(-c3cc4c(=O)[nH]ccc4[nH]3)c2nc1NC(C)(C)C | Drug metabolism [4]: Metabolite_Detected |
| 0.8 | 0.6 | 110 | 11.7 | 86 | 4.2 | 70 | 4.7 | 6 | – | Cc1nc2cccc(-c3cc4c([nH]3)CCNC4=O)c2nc1NC(C)(C)C | – |
| – | – | – | – | 130 | – | 89 | – | – | – | Cc1nc2cccc(-c3cc4c([nH]3)[C@H](C)NC4=O)c2nc1NC(C)(C)C | – |
| 1.5 | 1 | 167 | – | – | – | – | – | – | 122 (≈ 46.3 µg/mL) | C[C@H]1NC(=O)c2cc(-c3cccc4c(=O)n(C)c(N(C)C(C)(C)C)nc34)[nH]c21 | solubility at 1 h [11]: 61 µM (≈ 23.1 µg/mL) |
| – | – | – | – | – | – | – | – | – | 295 (≈ 106 µg/mL) | Cc1nc2cccc3c2nc1N[C@H](C)/C=C\C[C@H]1CNC(=O)c2cc-3[nH]c21 | – |
| – | – | – | 8.33 | 50 | 1.3 | 37 | 3 | 62 | 245 (≈ 85.6 µg/mL) | Cc1nc2cccc(-c3cc4c([nH]3)[C@@H](C)NC4=O)c2nc1NC(C)(C)C | half-life [13]: 0.6 h; solubility at 1 h [11]: 99 µM (≈ 34.6 µg/mL); microsomal CLint at 1 µM [14]: 88 µL/min/mg; clearance [15]: 26.7 mL/min/kg; Vd [16]: 1.7 L/kg; Drug metabolism [17]: Metabolite_Detected |
| 0.9 | 0.6 | 88 | – | – | – | – | – | – | 35 (≈ 13.7 µg/mL) | C[C@H]1NC(=O)c2cc(-c3cccc4c(=O)n(C)c(N5CCCC5(C)C)nc34)[nH]c21 | solubility at 1 h [11]: 20 µM (≈ 7.83 µg/mL) |
| 0.4 | 0.5 | 78 | 10 | 52 | 1.3 | 35 | 4.5 | 100 | – | Cc1nc2cccc(-c3cc4c([nH]3)C3(CC3)NC4=O)c2nc1NC(C)(C)C | – |
| – | – | – | 8.33 | 52 | 1.6 | 35 | 2.9 | 54 | – | Cc1nc2ccc(F)c(-c3cc4c([nH]3)[C@@H](C)NC4=O)c2nc1NC(C)(C)C | half-life [13]: 1.1 h; microsomal CLint at 1 µM [14]: 105 µL/min/mg; clearance [15]: 25 mL/min/kg; Vd [16]: 1.7 L/kg |
| – | – | – | 6.67 | 16 | 1.4 | < 14 | 4.3 | 10 | 23 (≈ 8.82 µg/mL) | C[C@H]1NC(=O)c2cc(-c3c(F)ccc4c(=O)n(C)c(NC(C)(C)C)nc34)[nH]c21 | solubility at 1 h [11]: 14 µM (≈ 5.37 µg/mL); Papp [18]: 16 ×10⁻⁶ cm/s; fraction unbound at 5 µM [19]: 0.062 |
| 0.6 | 0.3 | 22 | 23.3 | < 14 | 21.2 | < 14 | 17.5 | < 1 | – | Cc1nc2cccc(-c3cc4c([nH]3)[C@@H](CCN)NC4=O)c2nc1NC(C)(C)C | – |
| 0.7 | 0.9 | 127 | – | – | – | – | – | – | 134 (≈ 51.1 µg/mL) | C[C@H]1NC(=O)c2cc(-c3cccc4c(=O)n(C)c(NC(C)(C)CO)nc34)[nH]c21 | solubility at 1 h [11]: 101 µM (≈ 38.5 µg/mL) |
| 0.3 | 0.3 | 23 | 6.67 | 189 | 1 | 66 | 3.5 | 37 | – | Cc1nc2ccc(F)c(-c3cc4c([nH]3)CCNC4=O)c2nc1NC(C)(C)C | t1/2 [13]: 0.6 h; inhibition in vivo at 50 mg/kg [20]: 78%; fraction unbound [21]: 0.06; microsomal CLint at 1 µM [14]: 203 µL/min/mg; hepatocyte CLint [22]: 32 µL/min/1e6 cells; CL free [23]: 943 mL/min/kg; CL [15]: 56.7 mL/min/kg; Drug metabolism [24]: Metabolite_Detected; Vdss [16]: 8.7 L/kg; Drug metabolism [25]: Metabolite_Detected; hepatocyte CLint [26]: 39 µL/min/1e6 cells; fraction unbound at 5 µM [19]: 0.017; CL free [27]: 392 mL/min/kg |
| 2.5 | 2.5 | 1380 | – | 373 | – | 104 | – | – | – | Cc1nc2cccc(-c3cc4c(s3)C(=O)NC4)c2nc1NC(C)(C)C | – |
| – | – | – | – | – | 1.9 | – | – | 5 | 344 (≈ 125 µg/mL) | C[C@H]1NC(=O)c2cc(-c3cccc4c(=O)n(C)c(NC5(C)CC5)nc34)[nH]c21 | solubility at 1 h [11]: 56 µM (≈ 20.4 µg/mL); Papp [18]: 29 ×10⁻⁶ cm/s |
| 4.5 | 7.4 | 1642 | – | – | – | – | – | – | – | C[C@H]1NC(=O)c2cc(-c3nccc4c(=O)n(C)c(NC(C)(C)C)nc34)[nH]c21 | – |
| 44 | 117 | 5760 | – | 45 | – | < 14 | – | – | – | Cc1nc2cccc(-c3cc4c([nH]3)C3(CCOCC3)NC4=O)c2nc1NC(C)(C)C | – |
| 3.1 | 2.1 | > 2000 | – | – | – | – | – | – | – | Cc1c(NC(C)(C)C)nc2c(-c3cc4c([nH]3)[C@@H](C)NC4=O)cccn2c1=O | – |
| 6.4 | 6.8 | 2870 | – | 326 | – | 102 | – | – | – | Cc1nc2cccc(-c3cc4c(s3)CNC4=O)c2nc1NC(C)(C)C | – |
| 0.9 | 0.3 | 143 | – | – | – | – | – | – | – | Cc1nc2ccc(F)c(-c3cc4c([nH]3)CCNC4=O)c2nc1NC(C)(C)CO | Drug metabolism [28]: Metabolite_Detected |
| – | – | – | – | 169 | – | 67 | – | – | – | Cc1nc2cccc(-c3cc4c([nH]3)CCCNC4=O)c2nc1NC(C)(C)C | – |
| 6.6 | 6.1 | 4560 | – | 205 | – | 85 | – | – | – | Cc1nc2cccc(-c3cc4n(c3)CCNC4=O)c2nc1NC(C)(C)C | – |
| 6.5 | 5.2 | 1142 | – | – | – | – | – | – | – | C[C@H]1NC(=O)c2cc(-c3cccc4c3N=C(NC(C)(C)C)N(C)S4(=O)=O)[nH]c21 | – |
| – | – | – | – | 143 | – | 111 | – | – | – | Cc1nc2cccc(-c3[nH]c4c(c3Cl)C(=O)N[C@@H]4C)c2nc1NC(C)(C)C | – |
| 7.3 | 4.9 | 5960 | – | – | – | – | – | – | 9 (≈ 3.28 µg/mL) | C[C@H]1NC(=O)c2cc(-c3cccc4c(=O)n(C)c(CC(C)(C)C)nc34)[nH]c21 | Ratio IC50 [29]: > 1000 |

| Compound | IC50 [1] [nM] | IC50 [2] [nM] | IC50 [3] [nM] | clearance [5] [mL/min/kg] | microsomal CLint at 1 µM [6] [µL/min/mg] | Vd [7] [L/kg] | microsomal CLint at 1 µM [8] [µL/min/mg] | half-life [9] [h] | bioavailability [10] [%] | solubility at 1 h [12] [µM] | further results |
| --- | --- | --- | --- | --- | --- | --- | --- | --- | --- | --- | --- |
| Cc1nc2cccc(-c3cc4c([nH]3)CNC4=O)c2nc1NC(C)(C)C | – | 0.9 | 44 | 26.7 | 96 | 2.3 | 45 | 1.7 | 36 | – | – |
